# TAAR1 antagonist – human TAAR1 antagonists, primary screen, Fluo-8 calcium fluorescence, CHO RD-HGA16 cells; Trace amine-associated receptor 1 (Homo sapiens), Q96RJ0; antagonist; inhibition, % at 3 µM; 1.5% of 360,000 active; AID 624466, 2012;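 active = inhibition above a per-plate cutoff, the mean inhibition of test compounds on that plate plus 3 SD, cut at about 49% in these data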
#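 Material: RD-HGA16 CHO cells with stable hTAAR1 and Gα16; Dosing: single nominal final test compound concentration of 3 µM; Schedule: seeding 17-24 h prior, 75-min 37 °C, 30-min RT dye loading; Detection: kinetic Fluo-8 calcium fluorescence measurement; Measure: % inhibition from peak post-agonist over basal fluorescence ratio; Benchmarks: vehicle and agonist controls.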
# OX1R antag-1 – antagonists of human orexin 1 receptor (OX1R); OX1R-expressing cells, FRET antagonist read-out; Orexin/Hypocretin receptor type 1 (Homo sapiens), O43613; inhibition, % at 6.6 µM; 1.8% of 330,000 active; in the data active = inhibition mostly above about 38%, no sharp cut-off; inactive = mostly below about 40%
# Target sequence (O43613 whole entry, looked up): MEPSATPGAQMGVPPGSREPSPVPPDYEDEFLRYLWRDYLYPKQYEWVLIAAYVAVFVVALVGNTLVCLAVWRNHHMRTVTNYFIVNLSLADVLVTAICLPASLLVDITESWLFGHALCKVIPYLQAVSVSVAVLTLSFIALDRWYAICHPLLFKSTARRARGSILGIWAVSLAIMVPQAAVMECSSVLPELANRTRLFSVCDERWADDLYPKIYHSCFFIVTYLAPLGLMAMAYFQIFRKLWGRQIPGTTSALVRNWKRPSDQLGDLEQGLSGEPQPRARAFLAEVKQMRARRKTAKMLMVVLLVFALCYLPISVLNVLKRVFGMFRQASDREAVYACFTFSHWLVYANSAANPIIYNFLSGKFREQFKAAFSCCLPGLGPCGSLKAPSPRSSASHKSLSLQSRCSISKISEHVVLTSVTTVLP
# CHO parental Ca – ATP-evoked calcium signal inhibitors, parental CHO, primary screen, counter-screen for OX1R antagonist project, cell-based, fluorescence, Fluo-8 calcium dye; inhibition, % at 5.6 µM; parental CHO-K1, ATP-induced calcium, Fluo-8 fluorescence; 0.63% of 330,000 active;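 active = inhibition above that plate's mean sample inhibition plus 3 SD, cut at about 26% in these data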
#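 Measured by: calcium-sensitive Fluo-8 fluorescence / Test system: CHO parental line / Controls: ATP-challenged DMSO wells low, unchallenged DMSO wells high / Measure: % inhibition / Compound: single nominal dose of 5.6 µM per compound / Replicates: single well per compound, no replicates / Reagent: ATP as calcium-mobilizing challenge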
# OX1R antag-2 – OX1R (HCRTR1) antagonists, primary screen, fluorescence, CHO/OX1R cells, Fluo-8 calcium, orexin A. Fluo-8 calcium fluorescence. inhibition, % at 5 µM. 0.43% of 330,000 active;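 active = inhibition above its plate's threshold, mean inhibition of all tested compounds on the plate plus 3 SD, cut at about 37% in these data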
# TAAR1 agonist – human TAAR1 agonists, primary screen, Fluo-8 calcium fluorescence, CHO RD-HGA16 cells; Trace amine-associated receptor 1 (Homo sapiens), Q96RJ0; vehicle wells 0%, saturating PEA agonist 100%; activation, % at 3 µM; AID 624467, 2012; 0.99% of 360,000 active;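 active = activation above the mean activation of all test compounds in the run plus 3 SD, cut at about 38% in these data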
#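 test system = CHO RD-HGA16 cells carrying human TAAR1 plus Gα16 | schedule = 17-24 h seeding, 75 min 37 °C dye, 30 min RT | compound dosing = 3 µM single concentration | control set = DMSO and PEA EC100 | replicates = n 1 | signal = Fluo-8 fluorescence, 5 s baseline then 140 s kinetic read | measure = percent activation vs PEA EC100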
# Numbers stand for hits; n = inactive; x = no result given. The list is not random: actives were taken first. Their share in the collection is about 3.9%.
SMILES,TAAR1 antagonist,OX1R antag-1,CHO parental Ca,OX1R antag-2,TAAR1 agonist
Cc1ccccc1C(=O)Oc1cccc(Nc2ncnc3ccccc23)c1,53,81,61,55,n
O=c1c2ccccc2nc(/C=C/c2ccccc2)n1CCCO,n,n,n,n,n
O=C1NC2(Nc3ccccc31)C(=O)Nc1ccc(Br)cc12 (stereo not given),n,n,n,n,n
N#Cc1ccc(-c2ccc(OCC(=O)Nc3cccnc3)cc2)cc1,59,x,x,x,n
O=C(NCCc1ccccn1)c1c(-c2ccsc2)sc2ccccc12,n,47.6,n,n,n
c1csc(CCNc2ncnc3sc4c(c23)CCC4)c1,n,59,58,n,n
COc1ccccc1NC(=O)C1CCCN1S(=O)(=O)c1cccc2nsnc12 (stereo not given),x,76,n,n,x
Cc1ccccc1-c1csc(C(O)c2ccc(F)c(F)c2)n1 (stereo not given),n,x,x,x,n
CCc1nnc(NC(=O)C2c3ccccc3Oc3ccccc32)s1,n,n,n,n,51
CC(C)C[C@@H]1COc2cccc(N3CCN(Cc4ccccc4F)CC3)c2S(=O)(=O)N1,n,x,x,x,n
Cc1ccc(C)c(-n2c3nc(=O)[nH]c(=O)c-3cc3cc([N+](=O)[O-])ccc32)c1,n,n,n,n,n
Cc1ccc(C2(C)NC(=O)N(CC(=O)Nc3cccnc3Cl)C2=O)cc1 (stereo not given),n,n,n,n,n
CCCCN1C(=O)C(=O)N(CC(=O)Nc2sc(CC)cc2C(=O)OCC)C1=O,n,n,n,n,n
Cc1cn([C@H]2C[C@H](O)[C@@H](CCC(=O)NCCc3cccs3)O2)c(=O)[nH]c1=O,n,x,x,x,n
COc1cc(/C=C/C(=O)N2CC(C)OC(C)C2)cc(OC)c1OC (stereo not given),n,n,n,n,n
CCOC(=O)c1ccc(N2CCN(c3ccccc3F)CC2)c(NC(=O)Nc2cccc(OC)c2)c1,69,n,n,n,n
Cn1nc(OC(=O)Nc2ccc(F)cc2)cc1C(F)(F)F,n,n,n,n,n
COC(=O)c1ccccc1NC(=O)c1ccc2c(c1)OCCCO2,n,59,n,n,n
CCCOc1ccc(CSc2nc3ccccc3[nH]2)cc1,n,n,48,n,n
CC(=O)N(CN1C(=O)c2ccccc2C1=O)c1cccc(C)c1,n,n,n,n,n
Nc1ccc(CC(N)c2csc(Nc3cc(Oc4ccccc4)ncn3)n2)cc1 (stereo not given),n,x,x,x,n
CC1=C(C(N)=O)C(c2cccs2)n2ncnc2N1 (stereo not given),n,n,n,n,n
CC(C)(C)c1ccc(CC(=O)N2CCC2(C)C(=O)Nc2ccc3[nH]ncc3c2)cc1 (stereo not given),n,x,x,x,n
O=C(CN1CCN(c2ccccc2O)CC1)Nc1cc([N+](=O)[O-])ccc1Cl,n,58,n,n,n
COc1ccc(-c2cc3nc(-c4ccccc4)cc(N4CCN(C(=O)c5ccoc5)CC4)n3n2)cc1,n,x,x,x,n
SMILES,TAAR1 antagonist,OX1R antag-1,CHO parental Ca,OX1R antag-2,TAAR1 agonist
N=c1n(CC(=O)c2ccc(Br)cc2)c2ccccc2n1Cc1ccccc1,n,n,n,n,38
O=C(Nc1nc(-c2cccs2)c(C(=O)C(F)(F)F)s1)c1ccccc1,n,59.9,n,n,n
COC(=O)C(Cc1ccc(OC(=O)c2ccc(C)cc2)cc1)N1Cc2ccccc2C1=O (stereo not given),x,n,44,n,x
CN(C)c1ccc(/C=C/c2cccc[n+]2[O-])cc1,n,n,n,n,n
CCc1nc(SCC(=O)Nc2nnc(CC(C)C)s2)n[nH]1,n,n,n,n,n
O=[N+]([O-])c1cc(Oc2cccnc2)cc([N+](=O)[O-])c1,n,75,n,n,n
O=C(CCC(=O)c1ccc(F)cc1)Nc1cccc(Br)c1,n,n,38,n,n
NC(=O)c1nsc(C(=O)N(c2cccc(F)c2)C(C(=O)NCc2ccccc2)c2ccc(O)cc2)c1N (stereo not given),52,n,n,n,n
Cc1ccc2nsnc2c1S(=O)(=O)NCc1ccc2c(c1)OCO2,n,44,n,n,n
CC[C@H](C)Cc1cn([C@@H](CCCCNC(=O)OC(C)(C)C)C(=O)NCCCCCCCCCCC(=O)N2CCN(C(=O)OC(C)(C)C)CC2)nn1,63,n,n,n,n
O=C(c1ccc(CN2CCc3ccccc3C2)cc1)N1CCN(c2ccccc2)CC1,n,n,n,n,n
Cc1ccc(NC(=O)C2CCCN2S(=O)(=O)c2ccc3c(c2)n(C)c(=O)c(=O)n3C)cc1C (stereo not given),n,n,n,n,n
CC(=O)C1=C(C)N(Cc2ccc(Br)cc2)C(=S)NC1c1ccc(F)cc1 (stereo not given),n,x,x,x,n
O=C1CCCN1CCCNc1nc(NCc2cccs2)nc2ccsc12,99,x,x,x,92
O=[N+]([O-])c1ccc(Oc2ccc(-c3nnco3)cc2)c(Cl)c1,n,n,n,n,n
CC(C)n1cc(CN2CCCC(C(=O)Nc3cccc(-c4cc5ccccc5[nH]4)c3)C2)cn1 (stereo not given),n,n,n,n,40
O=C(CSc1nc2ccc(Cl)cc2[nH]1)NCc1ccco1,n,n,n,n,n
COc1cccc(NC(=O)CSc2nnc(-c3ccc(C)cc3)o2)c1,51,n,n,n,61
CC(C)C(N)c1csc(NC(=O)Nc2ccc(OC(F)(F)F)cc2)n1 (stereo not given),n,x,x,x,n
COc1ccc(C(N)c2csc(Nc3nncc4ccccc34)n2)cc1 (stereo not given),n,x,x,x,42
COc1ccc(S(=O)(=O)NN(C)c2nc(C(F)(F)F)nc3ccccc23)cc1,n,72,n,n,n
CCCCn1c(SCC(=O)Nc2cc(NC(=O)c3ccco3)ccc2C)nc2ccccc2c1=O,n,41,n,n,n
O=C1Oc2ccccc2C(=O)/C1=C/N1CCN(c2ccccc2F)CC1,n,n,n,n,39
COc1cc(/C=N/Nc2ccccc2[N+](=O)[O-])cc(OC)c1O,n,n,n,n,n
N#CC(C(N)=O)=C1CCCCC1,n,n,n,n,n

# Screens as filed in PubChem.
